Results published in ChEMBL document CHEMBL1155161, “Effects of the translocation status of human immunodeficiency virus type 1 reverse transcriptase on the efficiency of excision of tenofovir” (Antimicrob Agents Chemother, 2007).

Experiments:
[1] = target: Human immunodeficiency virus type 1 reverse transcriptase (Human immunodeficiency virus 1) (UniProt Q72547); experiment: Ratio of Ki to Km for HIV1 reverse transcriptase by steady state nucleotide incorporation assay
Method in brief: (§1)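 Steady-state kinetics for WT or 4Y p66/p51 RT on activated calf thymus DNA, with template in excess. Rates come from linear regression of [3H]dNTP incorporation over a time course, with increasing NRTI. Km and Ki are fitted with a competitive inhibition equation (Marquardt-Levenberg); two-tailed t-tests.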

[2] = test system: Human immunodeficiency virus 1; experiment: Ratio of Ki/Km for HIV1 reverse transcriptase M41L/D67N/L210W/T215Y mutant to Ki/Km for wild-type reverse transcriptase; method in brief: as §1
[3] = test system: Human immunodeficiency virus 1; experiment: Ratio of Ki for HIV1 reverse transcriptase M41L/D67N/L210W/T215Y mutant to Ki for wild-type reverse transcriptase; method in brief: as §1
[4] = target: Human immunodeficiency virus type 1 reverse transcriptase (Human immunodeficiency virus 1, UniProt Q72547, D67N/L210W/M41L/T215Y); experiment: Inhibition of HIV1 reverse transcriptase M41L/D67N/L210W/T215Y mutant by steady state nucleotide incorporation assay; method in brief: as §1
[5] = test system: Human immunodeficiency virus type 1 reverse transcriptase (Human immunodeficiency virus 1), Q72547 [M41L,D67N,L210W,T215Y]; experiment: Ratio of Ki to Km for HIV1 reverse transcriptase M41L/D67N/L210W/T215Y mutant by steady state nucleotide incorporation assay; method in brief: as §1
[6] = target: T1, Human immunodeficiency virus type 1 reverse transcriptase (Human immunodeficiency virus 1, UniProt Q72547); experiment: Inhibition of HIV1 reverse transcriptase by steady state nucleotide incorporation assay
Method in brief: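 Steady-state assay with activated calf thymus DNA as template in excess; rates from linear regression of [3H]dNTP incorporation over time; Km and Ki fitted to competitive inhibition equation (constant Vmax) over increasing NRTI concentrations; two-tailed t tests.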

[7] = target: T1, Human immunodeficiency virus type 1 reverse transcriptase; experiment: Binding affinity to ternary complex of HIV1 reverse transcriptase with primer/template in presence of dCTP substrate
[8] = test system: Human immunodeficiency virus type 1 reverse transcriptase (Human immunodeficiency virus 1), Q72547 [M41L,D67N,L210W,T215Y]; experiment: Inhibition of HIV1 reverse transcriptase M41L/D67N/L210W/T215Y mutant assessed as dCTP level required to form 80% of binary enzyme complex formation with drug-terminated primer in posttranslocation state by site-specific foot printing assay
Method in brief: (§2)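 Site-specific footprinting uses a radiolabelled template with WT or 4Y p66/p51 RT in pH 7 cacodylate buffer with 6 mM MgCl2. The primer is chain-terminated with 10 μM analogue (20 min, 37°C), then the next nucleotide dCTP is added at varying levels for 10 min at 37°C. Complexes are treated with KOONO and resolved on urea gels. The value is the dCTP level giving 50% or 80% posttranslocated complex; ≥3 experiments.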

[9] = target: Human immunodeficiency virus type 1 reverse transcriptase (Human immunodeficiency virus 1) (UniProt Q72547); experiment: Inhibition of HIV1 reverse transcriptase assessed as dCTP level required to form 80% of binary enzyme complex formation with drug-terminated primer in posttranslocation state by site-specific foot printing assay; method in brief: as §2
[10] = test system: Human immunodeficiency virus type 1 reverse transcriptase (Human immunodeficiency virus 1), Q72547 [M41L,D67N,L210W,T215Y]; experiment: Ratio of Kcat to Km for HIV1 reverse transcriptase M41L/D67N/L210W/T215Y mutant assessed as nucleotide excision activity in presence of 0.5 uM dCTP
Method in brief: (§3)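 Purified heterodimeric p66/p51 HIV-1 RT (WT or M41L/D67N/L210W/T215Y). ATP plus a dNTP mix containing the next nucleotide dCTP (0.5 or 10 μM) is then added at 37°C. Excised/rescued product is followed over time on denaturing urea gels. ATP Km and Vmax give kcat/Km; means of ≥3 experiments. Ratios are 4Y/WT or 0.5/10 μM dCTP.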

[11] = test system: Human immunodeficiency virus 1; experiment: Ratio of Kcat/Km for HIV1 reverse transcriptase M41L/D67N/L210W/T215Y mutant to Kcat/Km for wild-type reverse transcriptase assessed as nucleotide excision activity in presence of 0.5 uM dCTP; method in brief: as §3
[12] = target: Human immunodeficiency virus type 1 reverse transcriptase (Human immunodeficiency virus 1) (UniProt Q72547); experiment: Ratio of Kcat/Km for HIV1 reverse transcriptase in presence of 0.5 uM dCTP to Kcat/Km for reverse transcriptase in presence of 10 uM dCTP by nucleotide excision activity assay; method in brief: as §3
[13] = test system: Human immunodeficiency virus type 1 reverse transcriptase (Human immunodeficiency virus 1), Q72547 [M41L,D67N,L210W,T215Y]; experiment: Inhibition of HIV1 reverse transcriptase M41L/D67N/L210W/T215Y mutant assessed as dCTP level required to form 50% of binary enzyme complex formation with drug-terminated primer in posttranslocation state by site-specific foot printing assay; method in brief: as §2
[14] = test system: Human immunodeficiency virus 1; experiment: Ratio of Kcat/Km for HIV1 reverse transcriptase M41L/D67N/L210W/T215Y mutant to Kcat/Km for wild-type reverse transcriptase assessed as nucleotide excision activity in presence of 10 uM dCTP; method in brief: as §3
[15] = target: Human immunodeficiency virus type 1 reverse transcriptase (Human immunodeficiency virus 1) (UniProt Q72547); experiment: Inhibition of HIV1 reverse transcriptase assessed as dCTP level required to form 50% of binary enzyme complex formation with drug-terminated primer in posttranslocation state by site-specific foot printing assay; method in brief: as §2
[16] = test system: Human immunodeficiency virus type 1 reverse transcriptase (Human immunodeficiency virus 1), Q72547 [M41L,D67N,L210W,T215Y]; experiment: Ratio of Kcat/Km for HIV1 reverse transcriptase M41L/D67N/L210W/T215Y mutant in presence of 0.5 uM dCTP to Kcat/Km for reverse transcriptase M41L/D67N/L210W/T215Y mutant in presence of 10 uM dCTP by nucleotide excision activity assay; method in brief: as §3
[17] = target: Human immunodeficiency virus type 1 reverse transcriptase (Human immunodeficiency virus 1) (UniProt Q72547); experiment: Ratio of Kcat to Km for HIV1 reverse transcriptase assessed as nucleotide excision activity in presence of 0.5 uM dCTP; method in brief: as §3
[18] = target: Human immunodeficiency virus type 1 reverse transcriptase (Human immunodeficiency virus 1) (UniProt Q72547); experiment: Ratio of Kcat to Km for HIV1 reverse transcriptase assessed as nucleotide excision activity in presence of 10 uM dCTP; method in brief: as §3
[19] = test system: Human immunodeficiency virus type 1 reverse transcriptase (Human immunodeficiency virus 1), Q72547 [M41L,D67N,L210W,T215Y]; experiment: Ratio of Kcat to Km for HIV1 reverse transcriptase M41L/D67N/L210W/T215Y mutant assessed as nucleotide excision activity in presence of 10 uM dCTP; method in brief: as §3
[20] = test system: Cc1cn([C@H]2C[C@H](N=[N+]=[N-])[C@@H](COP(=O)(O)O)O2)c(=O)[nH]c1=O; experiment: (§4) Activity of HIV1 reverse transcriptase M41L/D67N/L210W/T215Y mutant assessed as nucleotide excision activity in presence of 0.5 uM dCTP; conditions: Human immunodeficiency virus 1; method in brief: as §3
[21] = test system: C[C@H](Cn1cnc2c(N)ncnc21)OCP(=O)(O)O; experiment: as §4; conditions: Human immunodeficiency virus 1; method in brief: as §3
[22] = test system: [N-]=[N+]=N[C@H]1C[C@H](n2cnc3c(N)ncnc32)O[C@@H]1COP(=O)(O)O; experiment: as §4; conditions: Human immunodeficiency virus 1; method in brief: as §3
[23] = test system: Cc1cn([C@H]2C[C@H](N=[N+]=[N-])[C@@H](COP(=O)(O)O)O2)c(=O)[nH]c1=O; experiment: (§5) Activity of HIV1 reverse transcriptase M41L/D67N/L210W/T215Y mutant assessed as nucleotide excision activity in presence of 10 uM dCTP; conditions: Human immunodeficiency virus 1; method in brief: as §3
[24] = test system: C[C@H](Cn1cnc2c(N)ncnc21)OCP(=O)(O)O; experiment: as §5; conditions: Human immunodeficiency virus 1; method in brief: as §3
[25] = test system: [N-]=[N+]=N[C@H]1C[C@H](n2cnc3c(N)ncnc32)O[C@@H]1COP(=O)(O)O; experiment: as §5; conditions: Human immunodeficiency virus 1; method in brief: as §3

Molecule | Ratio [1] | Ratio [2] | Ratio Ki [3] | Ki [4] | Ratio [5] | Ki [6] | Kd [7] | Activity [8] | Activity [9] | Ratio [10] | Ratio [11] | Ratio [12] | Activity [13] | Ratio [14] | Activity [15] | Ratio [16] | Ratio [17] | Ratio [18] | Ratio [19] | further results
C[C@H](Cn1cnc2c(N)ncnc21)OCP(=O)(O)OP(=O)(O)O | 0.47 | 0.4 | 0.5 | 110 nM | 0.19 | 210 nM |  |  |  |  |  |  |  |  |  |  |  |  |  | 
[N-]=[N+]=N[C@H]1C[C@H](n2cnc3c(N)ncnc32)O[C@@H]1COP(=O)(O)OP(=O)(O)OP(=O)(O)OP(=O)(O)O | 0.51 | 0.5 | 0.65 | 150 nM | 0.26 | 230 nM |  |  |  |  |  |  |  |  |  |  |  |  |  | 
Nc1ncnc2c1ncn2[C@H]1CC[C@@H](COP(=O)(O)O)O1 |  |  |  |  |  |  | 100 nM | 0.3 µM | 0.2 µM |  |  |  |  |  |  |  |  |  |  | 
Cc1cn([C@H]2C[C@H](N=[N+]=[N-])[C@@H](COP(=O)(O)OP(=O)(O)OP(=O)(O)O)O2)c(=O)[nH]c1=O | 0.09 | 1 | 1.2 |  | 0.09 |  |  |  |  |  |  |  |  |  |  |  |  |  |  | 
[N-]=[N+]=N[C@H]1C[C@H](n2cnc3c(N)ncnc32)O[C@@H]1COP(=O)(O)O |  |  |  |  |  |  |  | > 100 µM | 100 µM | 1.6 | 3.3 | 1.3 | 27 µM | 3.2 | 10 µM | 1.3 | 0.49 | 0.37 | 1.2 | 
Cc1cn([C@H]2C[C@H](N=[N+]=[N-])[C@@H](COP(=O)(O)O)O2)c(=O)[nH]c1=O [AZIDOTHYMIDINE MONOPHOSPHATE] |  |  |  |  |  |  | 24900 nM | 50 µM | 31 µM | 1.3 | 6.8 | 1.2 | 8 µM | 6.8 | 8 µM | 1.2 | 0.19 | 0.16 | 1.08 | 
Nc1ncnc2c1ncn2[C@H]1CC[C@@H](COP(=O)(O)OP(=O)(O)OP(=O)(O)O)O1 [DDA-TRIPHOSPHATE] | 0.2 | 0.5 | 0.6 | 50 nM | 0.09 | 90 nM |  |  |  |  |  |  |  |  |  |  |  |  |  | 
C[C@H](Cn1cnc2c(N)ncnc21)OCP(=O)(O)O [TENOFOVIR ANHYDROUS] |  | 0.4 |  |  |  |  | 3200 nM | 2 µM | 3 µM | 16.4 | 14.9 | 7.3 | 0.3 µM | 19.3 | 0.1 µM | 5.7 | 1.1 | 0.15 | 2.9 | 
Cc1cn([C@H]2C[C@H](N=[N+]=[N-])[C@@H](CO[P@](=O)(O)O[P@](=O)(O)OP(=O)(O)O)O2)c(=O)[nH]c1=O [ZIDOVUDINE TRIPHOSPHATE] |  |  |  | 47 nM |  | 41 nM |  |  |  |  |  |  |  |  |  |  |  |  |  | 
Human immunodeficiency virus type 1 reverse transcriptase (Human immunodeficiency virus 1) (from UniProt Q72547) M41L,D67N,L210W,T215Y |  |  |  |  |  |  |  |  |  |  |  |  |  |  |  |  |  |  |  | Km [20]: 1400 µM; kcat [20]: 1.8 ×10⁻³ /min; Km [21]: 590 µM; kcat [21]: 9.7 ×10⁻³ /min; Km [22]: 2000 µM; kcat [22]: 3.2 ×10⁻³ /min; Km [23]: 1200 µM; kcat [23]: 1.3 ×10⁻³ /min; Km [24]: 960 µM; kcat [24]: 2.8 ×10⁻³ /min; Km [25]: 2000 µM; kcat [25]: 2.4 ×10⁻³ /min
